Data as given in ChEMBL document CHEMBL4138242, “Synthesis and antibacterial evaluation of novel cationic chalcone derivatives possessing broad spectrum antibacterial activity” (Eur J Med Chem, 2018).
Active and inactive are the calls of the source.

Assays:
Staphylococcus aureus [1] = experiment: Bactericidal activity against Staphylococcus aureus ATCC 29213 preincubated with 50% sheep plasma at 512 ug/ml for 3 to 6 hrs followed by compound serial dilution and subsequent bacterial inoculation measured after 20 to 24 hrs; format: functional; conditions: read-out: MBC99.9
Procedure, shortened: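 Compound at 512 µg/mL in 50% water/50% sheep plasma, preincubated at 37 °C for 0, 3 or 6 h. Then serially diluted (256-4 µg/mL) and combined 50:150 µL with S. aureus at 10⁵ CFU/mL, 37 °C for 20-24 h. MBC determined by plating; three parallel samples.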

Staphylococcus aureus [2] = experiment: Antibacterial activity against Staphylococcus aureus ATCC 29213 after 16 to 20 hrs by broth microdilution method; format: functional
Procedure, shortened: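 Broth microdilution per CLSI. Bacteria grown 4-6 h (about 10⁸ CFU/mL), then diluted to about 10⁶ CFU/mL. Medium: Mueller-Hinton broth, except Luria-Bertani broth for E. coli. Compounds in sterile water, twofold series 256-0.5 µg/mL, mixed 1:1 with inoculum, 37 °C for 16-20 h. MIC is the lowest concentration without visible growth. Duplicate wells; experiment repeated at least twice.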

[3] = Hemolytic activity in sheep RBC after 1 hr; format: ADME, cell-based, Ovis aries, Erythrocyte; conditions: sheep red blood cells (erythrocytes)
Procedure, shortened: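 Sheep red blood cells (150 µL suspension) mixed with 50 µL of compound dilutions (5120-10 µg/mL), 1 h at 37 °C, then centrifuged. Supernatant read at 540 nm. Percent hemolysis calculated relative to RBC-only control (0%) and 0.1% Triton X-100 (100%).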

Staphylococcus aureus [4] = experiment: Antibacterial activity against methicillin-resistant Staphylococcus aureus clinical isolate 20130911034sau after 16 to 20 hrs by broth microdilution method; format: functional
Procedure, shortened: (§1)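 CLSI broth microdilution in Mueller-Hinton broth. A 4-6 h culture was diluted to about 10⁶ CFU/mL and mixed 1:1 with compound dilutions prepared at 256 to 0.5 µg/mL from aqueous stocks. Plates were incubated at 37 °C for 16-20 h and read visually for MIC. Each concentration was run in duplicate, and the experiment was repeated at least twice. Vancomycin and meropenem were comparators.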

Staphylococcus aureus [5] = experiment: Antibacterial activity against methicillin-resistant Staphylococcus aureus clinical isolate 20131012632sau after 16 to 20 hrs by broth microdilution method; format: functional; procedure, shortened: as §1
Staphylococcus aureus [6] = experiment: Antibacterial activity against methicillin-resistant Staphylococcus aureus clinical isolate 1207007 after 16 to 20 hrs by broth microdilution method; format: functional; procedure, shortened: as §1
Staphylococcus aureus [7] = experiment: Antibacterial activity against methicillin-resistant Staphylococcus aureus clinical isolate 0906202 after 16 to 20 hrs by broth microdilution method; format: functional; procedure, shortened: as §1
Staphylococcus aureus [8] = experiment: Antibacterial activity against methicillin-resistant Staphylococcus aureus clinical isolate 1208143 after 16 to 20 hrs by broth microdilution method; format: functional; procedure, shortened: as §1
Klebsiella pneumoniae [9] = experiment: Antibacterial activity against drug-resistant carbapenemase producing Klebsiella pneumoniae clinical isolate KP-14-8 after 16 to 20 hrs by broth microdilution method; format: functional; procedure, shortened: as §1
Klebsiella pneumoniae [10] = experiment: Antibacterial activity against drug-resistant carbapenemase producing Klebsiella pneumoniae clinical isolate KP-14-3 after 16 to 20 hrs by broth microdilution method; format: functional; procedure, shortened: as §1
Klebsiella pneumoniae [11] = experiment: Antibacterial activity against drug-resistant carbapenemase producing Klebsiella pneumoniae clinical isolate KP-14-5 after 16 to 20 hrs by broth microdilution method; format: functional; procedure, shortened: as §1
Klebsiella pneumoniae [12] = experiment: Antibacterial activity against drug-resistant carbapenemase producing Klebsiella pneumoniae clinical isolate KP-14-45 after 16 to 20 hrs by broth microdilution method; format: functional; procedure, shortened: as §1
Klebsiella pneumoniae [13] = experiment: Antibacterial activity against drug-resistant carbapenemase producing Klebsiella pneumoniae clinical isolate KP-14-18 after 16 to 20 hrs by broth microdilution method; format: functional; procedure, shortened: as §1
Escherichia coli [14] = experiment: Antibacterial activity against drug-resistant NDM1 producing Escherichia coli clinical isolate EC-13-49 after 16 to 20 hrs by broth microdilution method; format: functional; procedure, shortened: as §1
Escherichia coli [15] = experiment: Antibacterial activity against drug-resistant NDM1 producing Escherichia coli clinical isolate Ecl-14-58 after 16 to 20 hrs by broth microdilution method; format: functional; procedure, shortened: as §1
Escherichia coli [16] = experiment: Antibacterial activity against drug-resistant NDM1 producing Escherichia coli clinical isolate KP-13-58 after 16 to 20 hrs by broth microdilution method; format: functional; procedure, shortened: as §1
Escherichia coli [17] = experiment: Antibacterial activity against drug-resistant NDM1 producing Escherichia coli clinical isolate Ecl-14-59 after 16 to 20 hrs by broth microdilution method; format: functional; procedure, shortened: as §1
Escherichia coli [18] = experiment: Antibacterial activity against drug-resistant NDM1 producing Escherichia coli clinical isolate Ecl-14-56 after 16 to 20 hrs by broth microdilution method; format: functional; procedure, shortened: as §1
Escherichia coli [19] = experiment: Antibacterial activity against drug-resistant NDM1 producing Escherichia coli clinical isolate 1460 after 16 to 20 hrs by broth microdilution method; format: functional; procedure, shortened: as §1
Escherichia coli [20] = experiment: Antibacterial activity against drug-resistant NDM1 producing Escherichia coli clinical isolate SM-15-84 after 16 to 20 hrs by broth microdilution method; format: functional; procedure, shortened: as §1
Escherichia coli [21] = experiment: Antibacterial activity against drug-resistant NDM1 producing Escherichia coli clinical isolate CF-13-61 after 16 to 20 hrs by broth microdilution method; format: functional; procedure, shortened: as §1
Staphylococcus aureus [22] = experiment: Antibacterial activity against Staphylococcus aureus ATCC 29213 at sub MIC after 20 passages; format: functional, organism-based
Procedure, shortened: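 The MIC was first measured by broth microdilution. Cells grown at MIC/2 were then carried into a fresh MIC assay after each 24 h, repeated over 20 serial passages. Norfloxacin (S. aureus) and colistin (E. coli) served as control antibiotics. Resistance was defined as a >4-fold rise over the original MIC.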

Staphylococcus aureus [23] = experiment: Bactericidal activity against methicillin-resistant Staphylococcus aureus in presence of 50% sheep serum after 20 to 24 hrs; format: functional; conditions: read-out: MBC99.9
Procedure, shortened: (§2)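 MRSA at 10⁵ CFU/mL in 50% MHB plus 50% sheep serum, plasma or defibrinated blood; serum and plasma were obtained by centrifugation at 3,500 rpm for 10 min. Aqueous dilutions prepared at 512-4 µg/mL were added 1:3 to the suspension and incubated for 20-24 h at 37 °C. Well contents (20 µL) were plated on MHA for 20-24 h, and MBC was the concentration giving no colonies.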

Staphylococcus aureus [24] = experiment: Bactericidal activity against methicillin-resistant Staphylococcus aureus in presence of 50% sheep blood after 20 to 24 hrs; format: functional; conditions: read-out: MBC99.9; procedure, shortened: as §2
Staphylococcus aureus [25] = experiment: Induction of cytoplasmic membrane depolarization in Staphylococcus aureus ATCC 29213 at 10 to 20 ug/ml measured every 2 mins for 12 mins by DiSC35 dye-based fluorescence assay; format: functional, organism-based
Procedure, shortened: (§3)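 Mid-log cells (~10⁸ CFU/mL) were suspended in PBS (S. aureus) or HEPES/glucose/KCl with EDTA (E. coli). They were preloaded with DiSC3(5) for 30 min (S. aureus) or 40 min (E. coli), and baseline fluorescence was read for 8 min. Compound was added to 20 µg/mL final, and fluorescence (ex 622/em 670 nm) was read every 2 min for 12 min. Water served as control.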

Escherichia coli [26] = experiment: Induction of cytoplasmic membrane depolarization in Escherichia coli ATCC 25922 at 10 to 20 ug/ml measured every 2 mins for 12 mins by DiSC35 dye-based fluorescence assay; format: functional, organism-based; procedure, shortened: as §3
Staphylococcus aureus [27] = experiment: Induction of inner membrane permeabilization in Staphylococcus aureus ATCC 29213 at 10 to 20 ug/ml measured every 2 mins for 12 mins by propidium iodide staining-based fluorescence assay; format: functional, organism-based
Procedure, shortened: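 Mid-log cells (~10⁸ CFU/mL) were suspended in PBS (S. aureus) or HEPES/glucose/KCl (E. coli). They were preincubated with propidium iodide for 30 min (S. aureus) or 40 min (E. coli), and baseline fluorescence was read for 8 min. Compound was added to 20 µg/mL final, and fluorescence (ex 535/em 617 nm) was read every 2 min for 12 min.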

Work on `CCCCCCCC[N+](C)(C)CC(=O)Nc1ccc(C(=O)/C=C/c2ccccc2F)cc1.[Cl-]` yielded an MBC (Staphylococcus aureus [1]) of 16 µg/mL, an MIC (Staphylococcus aureus [2]) of 0.5 µg/mL and an HC50 at 1 h [3] of 137 µg/mL. It also gave an MIC (Staphylococcus aureus [4]) of 0.5 µg/mL, an MIC (Staphylococcus aureus [5]) of 2 µg/mL and an MIC (Staphylococcus aureus [6]) of 0.25 µg/mL. The MIC (Staphylococcus aureus [7]) was 4 µg/mL, the MIC (Staphylococcus aureus [8]) was 1 µg/mL and the MIC (Klebsiella pneumoniae [9]) was 4 µg/mL. For the same molecule, the MIC (Klebsiella pneumoniae [10]) was 8 µg/mL, the MIC (Klebsiella pneumoniae [11]) was 4 µg/mL and the MIC (Klebsiella pneumoniae [12]) was 8 µg/mL. The MIC (Klebsiella pneumoniae [13]) was 16 µg/mL, the MIC (Escherichia coli [14]) was 4 µg/mL and the MIC (Escherichia coli [15]) was 4 µg/mL. It also gave an MIC (Escherichia coli [16]) of 1 µg/mL, an MIC (Escherichia coli [17]) of 16 µg/mL and an MIC (Escherichia coli [18]) of 4 µg/mL. The MIC (Escherichia coli [19]) was 4 µg/mL, the MIC (Escherichia coli [20]) was 16 µg/mL and the MIC (Escherichia coli [21]) was 4 µg/mL. The Activity (Staphylococcus aureus [22]) was “Active”, the MBC (Staphylococcus aureus [23]) was 32 µg/mL and the MBC (Staphylococcus aureus [24]) was 128 µg/mL. For the same molecule, the Activity (Staphylococcus aureus [25]) was “Active”, the Activity (Escherichia coli [26]) was “Active” and the Activity (Staphylococcus aureus [27]) was “Active”.
